Reference: ChEMBL document CHEMBL1144033, “Novel trans-3,4-dimethyl-4-(3-hydroxyphenyl)piperidines as mu opioid receptor antagonists with improved opioid receptor selectivity profiles” (Bioorg Med Chem Lett, 2008)
Calls of active or inactive are those of the source. No cut-off for these calls is given here.

Legend:
[1] = biological target: T1, Kappa-type opioid receptor (Homo sapiens, UniProt P41145); test: Displacement of [3H]diprenorphine from human cloned kappa opioid receptor
[2] = biological target: T2, Delta-type opioid receptor (Homo sapiens, UniProt P41143); test: Displacement of [3H]diprenorphine from human cloned delta opioid receptor
T2 sequence (P41143 whole entry): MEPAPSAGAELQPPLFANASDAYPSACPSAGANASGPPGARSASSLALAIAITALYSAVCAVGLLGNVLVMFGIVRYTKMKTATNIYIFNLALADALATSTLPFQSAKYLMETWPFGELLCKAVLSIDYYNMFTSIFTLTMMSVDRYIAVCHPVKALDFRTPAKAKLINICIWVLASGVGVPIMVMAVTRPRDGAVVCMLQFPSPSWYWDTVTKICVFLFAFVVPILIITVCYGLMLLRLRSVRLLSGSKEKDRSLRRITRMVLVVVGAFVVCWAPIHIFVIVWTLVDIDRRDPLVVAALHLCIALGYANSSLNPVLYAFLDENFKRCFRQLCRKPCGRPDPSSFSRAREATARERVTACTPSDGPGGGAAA

Mus musculus [3] = test: Antagonist activity on morphine-induced gastrointestinal antitransit effect in Swiss Webster mouse at 0.1 mg/kg, sc after 1 hr; type: functional; design: scale not given: the % may be the effect or the level left; conditions: route subcutaneous
How it was run: (§1)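 Male Swiss-Webster mice (20-25 g), fasted overnight, got vehicle (10% DMSO:20% cremophor EL:70% saline) or compound s.c. Morphine (3 mg/kg s.c.) followed 25 min later. After a further 10 min, mice received 0.3 mL charcoal meal (charcoal:flour:water 1:2:8, w/w/v). Small intestine removed 25 min later; %GIT = charcoal leading-edge distance/intestine length ×100.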

[4] = biological target: T1, Kappa-type opioid receptor; test: Displacement of [3H]diprenorphine from human cloned kappa opioid receptor at 10 uM
[5] = biological target: Mu-type opioid receptor (Homo sapiens) (UniProt P35372); test: Displacement of [3H]diprenorphine from human cloned mu opioid receptor at 10 uM
Chain of Mu-type opioid receptor (Homo sapiens) (P35372 whole entry): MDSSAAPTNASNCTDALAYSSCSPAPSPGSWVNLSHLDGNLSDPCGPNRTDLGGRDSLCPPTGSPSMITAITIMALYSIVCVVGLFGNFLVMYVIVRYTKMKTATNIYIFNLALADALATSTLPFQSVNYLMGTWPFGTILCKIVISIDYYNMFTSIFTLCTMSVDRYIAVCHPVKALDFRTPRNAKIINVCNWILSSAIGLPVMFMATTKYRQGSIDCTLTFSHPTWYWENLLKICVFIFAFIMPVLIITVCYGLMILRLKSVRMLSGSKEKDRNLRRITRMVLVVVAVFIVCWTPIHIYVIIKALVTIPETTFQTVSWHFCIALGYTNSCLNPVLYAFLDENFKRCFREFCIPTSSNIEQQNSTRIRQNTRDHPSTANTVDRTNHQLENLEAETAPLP

[6] = biological target: T2, Delta-type opioid receptor; test: Displacement of [3H]diprenorphine from human cloned delta opioid receptor at 10 uM
Mus musculus [7] = test: Antagonist activity on morphine-induced gastrointestinal antitransit effect in Swiss Webster mouse at 1 mg/kg, sc after 1 hr; type: functional; design: scale not given: the % may be the effect or the level left; conditions: route subcutaneous; how it was run: as §1
Mus musculus [8] = test: Antagonist activity on morphine-induced gastrointestinal antitransit effect in Swiss Webster mouse at 0.3 mg/kg, po after 1 hr; type: functional, organism-based; design: dose 0.3 mg/kg
Mus musculus [9] = test: Antagonist activity on morphine-induced physical dependence in Swiss Webster mouse at 10 mg/kg, po; type: functional, organism-based; design: dose 10 mg/kg

T1 sequence (P41145 whole entry): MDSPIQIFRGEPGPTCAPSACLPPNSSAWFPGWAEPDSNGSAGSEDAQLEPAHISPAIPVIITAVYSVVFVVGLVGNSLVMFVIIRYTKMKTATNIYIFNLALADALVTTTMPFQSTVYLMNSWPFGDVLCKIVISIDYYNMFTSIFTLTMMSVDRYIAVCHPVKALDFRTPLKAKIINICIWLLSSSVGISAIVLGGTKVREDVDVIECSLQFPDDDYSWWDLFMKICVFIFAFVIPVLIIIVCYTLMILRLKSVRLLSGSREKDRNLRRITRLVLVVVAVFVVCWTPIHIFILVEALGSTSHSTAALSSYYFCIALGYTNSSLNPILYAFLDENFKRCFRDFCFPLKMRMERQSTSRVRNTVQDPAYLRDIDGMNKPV

Structure (SMILES)	Ki [1] [nM]	Ki [2] [nM]	also measured
C[C@H]1CN(CCC(=O)N[C@@H](CCc2ccccc2)C(=O)O)CC[C@@]1(C)c1cccc(O)c1	690	360	–
C[C@H]1CN(CCC(=O)N(CCc2ccccc2)[C@@H](Cc2ccccc2)C(=O)O)CC[C@@]1(C)c1cccc(O)c1	1200	–	–
C[C@H]1CN(C[C@H](Cc2ccccc2)C(=O)N[C@@H](Cc2cccc3ccccc23)C(=O)O)CC[C@@]1(C)c1cccc(O)c1	83	31	–
C[C@H]1CN(CCC(=O)N(Cc2ccccc2)[C@@H](Cc2ccccc2)C(=O)O)CC[C@@]1(C)c1cccc(O)c1	550	39	–
C[C@H]1CN(C[C@H](Cc2ccccc2)C(=O)N[C@@H](Cc2ccccc2)C(=O)O)CC[C@@]1(C)c1cccc(O)c1	250	15	–
C[C@H]1CN(C[C@H](Cc2ccccc2)C(=O)NCC(=O)O)CC[C@@]1(C)c1cccc(O)c1 [ALVIMOPAN]	100	12	Activity (Mus musculus [3]): 69%
C[C@@H](NC(=O)[C@@H](Cc1ccccc1)CN1CC[C@@](C)(c2cccc(O)c2)[C@@H](C)C1)C(=O)O	910	74	–
C[C@H]1CN(CCC(=O)N(c2ccccc2)[C@@H](Cc2ccccc2)C(=O)O)CC[C@@]1(C)c1cccc(O)c1	1400	67	–
C[C@H]1CN(CCC(=O)N(Cc2ccc(-c3ccccc3)cc2)[C@@H](Cc2ccccc2)C(=O)O)CC[C@@]1(C)c1cccc(O)c1	230	52	–
CCN(C(=O)CCN1CC[C@@](C)(c2cccc(O)c2)[C@@H](C)C1)[C@@H](Cc1ccccc1)C(=O)O	–	510	inhibition [4]: 44%
C[C@H]1CN(C[C@H](Cc2ccccc2)C(=O)N[C@@H](CC(=O)O)C(=O)O)CC[C@@]1(C)c1cccc(O)c1	–	500	inhibition [4]: 27%
C[C@H]1CN(CCC(=O)N[C@@H](Cc2ccc(-c3ccccc3)cc2)C(=O)O)CC[C@@]1(C)c1cccc(O)c1	1100	160	–
C[C@H]1CN(C[C@H](Cc2ccccc2)C(=O)N[C@@H](Cc2ccc(-c3ccccc3)cc2)C(=O)O)CC[C@@]1(C)c1cccc(O)c1	160	8.3	–
C[C@H]1CN(C[C@H](Cc2ccccc2)C(=O)N[C@@H](CC2CCCCC2)C(=O)O)CC[C@@]1(C)c1cccc(O)c1	720	15	–
C[C@H]1CN(CCC(=O)NCC(=O)O)CC[C@@]1(C)c1cccc(O)c1	–	–	inhibition [5]: 20%; inhibition [4]: 4%; inhibition [6]: 5%
C[C@H]1CN(CCC(=O)N[C@@H](Cc2ccccc2)C(=O)O)CC[C@@]1(C)c1cccc(O)c1	–	990	inhibition [4]: 39%
C[C@H]1CN(CCC(=O)N(Cc2cccc(Cl)c2)[C@@H](Cc2ccccc2)C(=O)O)CC[C@@]1(C)c1cccc(O)c1	460	24	–
C[C@H](NC(=O)[C@@H](Cc1ccccc1)CN1CC[C@@](C)(c2cccc(O)c2)[C@@H](C)C1)C(=O)O	67	22	–
C[C@H]1CN(C[C@H](Cc2ccccc2)C(=O)N[C@@H](CCc2ccccc2)C(=O)O)CC[C@@]1(C)c1cccc(O)c1	510	10	–
C[C@H]1CN(CCC(=O)N(CC2CC2)[C@@H](Cc2ccccc2)C(=O)O)CC[C@@]1(C)c1cccc(O)c1	2200	100	–
CC(C)CN(C(=O)CCN1CC[C@@](C)(c2cccc(O)c2)[C@@H](C)C1)[C@@H](Cc1ccccc1)C(=O)O	2200	–	–
C[C@H]1CN(CCC(=O)N[C@@H](CCCCN)C(=O)O)CC[C@@]1(C)c1cccc(O)c1	–	–	inhibition [5]: 45%; inhibition [4]: 3%; inhibition [6]: 11%
C[C@H]1CN(C[C@H](Cc2ccccc2)C(=O)N[C@@H](CCC(=O)O)C(=O)O)CC[C@@]1(C)c1cccc(O)c1	–	360	inhibition [4]: 26%
C[C@H]1CN(C[C@H](Cc2ccccc2)C(=O)N[C@@H](CCCCN)C(=O)O)CC[C@@]1(C)c1cccc(O)c1	–	–	Activity (Mus musculus [3]): 64%; Activity (Mus musculus [7]): 82%; Activity (Mus musculus [8]): Active; Activity (Mus musculus [9]): inactive
C[C@H]1CN(CCC(=O)N(C)[C@@H](Cc2ccccc2)C(=O)O)CC[C@@]1(C)c1cccc(O)c1	–	620	inhibition [4]: 35%
C[C@H]1CN(CCC(=O)N[C@@H](CC2CCCCC2)C(=O)O)CC[C@@]1(C)c1cccc(O)c1	–	170	inhibition [4]: 44%
C[C@H]1CN(C[C@H](Cc2ccccc2)C(=O)N[C@@H](Cc2ccc3ccccc3c2)C(=O)O)CC[C@@]1(C)c1cccc(O)c1	240	3.2	–
